# The source made the active and inactive calls. No cut-off for these calls is given here.
# Legend:
# [1] = biological target: T1, Toll-like receptor 8 (Homo sapiens) (UniProt Q9NR97); assay: Agonist activity at TLR8 in human PBMC assessed as induction of IL-6 levels after 16 hrs by immunoassay
# T1 sequence (whole entry): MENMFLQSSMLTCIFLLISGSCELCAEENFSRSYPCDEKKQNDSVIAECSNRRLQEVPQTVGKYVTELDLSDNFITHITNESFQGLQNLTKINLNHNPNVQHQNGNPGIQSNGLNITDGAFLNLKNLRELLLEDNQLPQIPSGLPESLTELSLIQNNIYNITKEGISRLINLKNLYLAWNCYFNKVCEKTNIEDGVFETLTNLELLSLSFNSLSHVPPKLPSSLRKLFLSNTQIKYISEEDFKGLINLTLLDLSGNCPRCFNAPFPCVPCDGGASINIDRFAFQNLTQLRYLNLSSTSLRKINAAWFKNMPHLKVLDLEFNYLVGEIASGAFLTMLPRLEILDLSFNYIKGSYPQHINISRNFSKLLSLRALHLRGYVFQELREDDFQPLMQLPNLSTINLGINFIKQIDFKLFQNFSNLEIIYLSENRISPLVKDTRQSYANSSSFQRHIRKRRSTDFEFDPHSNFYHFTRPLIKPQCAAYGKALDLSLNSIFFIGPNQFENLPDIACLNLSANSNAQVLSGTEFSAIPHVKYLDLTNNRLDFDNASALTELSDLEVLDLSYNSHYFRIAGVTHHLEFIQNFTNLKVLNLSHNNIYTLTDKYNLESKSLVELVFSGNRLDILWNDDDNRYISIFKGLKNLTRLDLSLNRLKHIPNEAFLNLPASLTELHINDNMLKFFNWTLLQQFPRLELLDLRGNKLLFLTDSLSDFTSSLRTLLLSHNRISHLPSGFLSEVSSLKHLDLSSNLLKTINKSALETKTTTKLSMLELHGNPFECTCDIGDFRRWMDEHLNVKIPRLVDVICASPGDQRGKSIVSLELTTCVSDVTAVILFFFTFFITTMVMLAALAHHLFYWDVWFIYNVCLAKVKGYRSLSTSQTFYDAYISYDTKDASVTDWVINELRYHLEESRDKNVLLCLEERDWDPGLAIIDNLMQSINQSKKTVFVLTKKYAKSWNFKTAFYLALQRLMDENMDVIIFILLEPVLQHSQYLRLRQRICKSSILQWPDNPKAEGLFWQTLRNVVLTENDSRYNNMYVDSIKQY
# Outline: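 Freshly isolated human PBMC from venipuncture blood (informed consent), 10^5 cells/well, stimulated 16 h with graded concentrations of compound. Supernatants collected by centrifugation and cytokines quantified in duplicate with a multiplexed cytokine/chemokine magnetic bead array.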
# [2] = biological target: T2, Toll-like receptor 9 (Homo sapiens) (UniProt Q9NR96); assay: Agonist activity at human TLR9 expressed in HEK293 cells assessed as induction of NF-kappaB activity by secreted alkaline phosphatase reporter gene assay; assay type: cell-based
# T2 sequence (whole entry): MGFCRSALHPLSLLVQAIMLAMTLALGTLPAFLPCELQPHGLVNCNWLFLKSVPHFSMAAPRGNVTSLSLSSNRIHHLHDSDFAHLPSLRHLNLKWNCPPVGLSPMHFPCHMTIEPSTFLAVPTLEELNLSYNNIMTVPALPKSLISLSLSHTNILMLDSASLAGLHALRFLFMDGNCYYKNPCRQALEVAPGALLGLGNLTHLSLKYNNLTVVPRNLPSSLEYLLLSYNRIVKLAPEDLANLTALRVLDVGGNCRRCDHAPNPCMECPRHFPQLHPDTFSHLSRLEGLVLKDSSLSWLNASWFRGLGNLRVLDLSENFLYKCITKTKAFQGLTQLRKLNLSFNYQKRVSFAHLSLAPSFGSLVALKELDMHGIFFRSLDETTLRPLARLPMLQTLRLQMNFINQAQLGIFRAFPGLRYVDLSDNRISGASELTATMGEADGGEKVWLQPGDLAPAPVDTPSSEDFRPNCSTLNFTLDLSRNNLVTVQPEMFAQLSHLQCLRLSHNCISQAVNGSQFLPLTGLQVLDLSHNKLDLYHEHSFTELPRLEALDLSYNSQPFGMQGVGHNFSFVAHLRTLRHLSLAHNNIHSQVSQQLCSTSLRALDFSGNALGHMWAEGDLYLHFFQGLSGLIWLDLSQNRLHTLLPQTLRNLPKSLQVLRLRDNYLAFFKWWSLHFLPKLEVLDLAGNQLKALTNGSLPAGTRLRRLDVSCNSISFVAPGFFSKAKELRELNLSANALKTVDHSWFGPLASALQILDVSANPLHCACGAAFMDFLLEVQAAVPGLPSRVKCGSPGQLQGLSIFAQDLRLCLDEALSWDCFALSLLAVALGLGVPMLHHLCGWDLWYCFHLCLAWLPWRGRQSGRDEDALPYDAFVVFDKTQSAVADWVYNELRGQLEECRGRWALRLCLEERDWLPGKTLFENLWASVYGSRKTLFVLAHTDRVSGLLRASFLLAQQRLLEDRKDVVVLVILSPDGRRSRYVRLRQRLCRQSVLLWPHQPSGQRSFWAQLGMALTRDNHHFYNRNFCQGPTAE
# Outline: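 HEK293 reporter lines stably co-transfected with the respective human TLR and an NF-κB/AP-1-driven secreted alkaline phosphatase gene, kept in selection medium. About 10^5 cells/ml were incubated with graded concentrations of stimuli. Supernatant sAP was read spectrophotometrically at 620 nm using a chromogenic substrate in detection medium. EC50 was taken as the arithmetic mean of quadruplicate samples.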
SMILES,Activity [1],Activity [2]
CCCCNc1nc(N)nc(-c2ccccc2)c1CCCCN,inactive,inactive
CCCCCn1c(N)nc2c(C)cccc21,Active,inactive
CCCCNc1nc(N)nc(C)c1CCCCN,inactive,inactive
CCCCNc1cc(-c2ccccc2)nc(N)n1,inactive,inactive
CCCCNc1nc(N)nc(C)c1I,Active,inactive

# — ChEMBL document CHEMBL4428062, “Human Toll-like Receptor (TLR) 8-Specific Agonistic Activity in Substituted Pyrimidine-2,4-diamines” (J Med Chem, 2016)
